For series [1], the species on record is Danio rerio. In words: Antimelanogenic activity against zebrafish embryo assessed as whitening efficacy at 10 uM. The format is functional, organism-based.
For series [2], the species on record is Danio rerio. In words: Antimelanogenic activity against zebrafish embryo assessed as whitening efficacy. The format is functional, organism-based. In a few lines: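 Synchronized zebrafish embryos were treated with compound and scored for pigmentation. Controls received 0.1% DMSO or 0.2 mM PTU.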
The subject of series [3] is HMV-2 cell line. In words: Antimelanogenic activity against human HMVII cells assessed as melanin content in cell lysate at 100 uM relative to control. Type of series: functional. In a few lines:
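HMV-II human melanoma cells were cultured for 5 days with test sample or DMSO. Melanin pellets were collected from cell lysates, and total melanin content was expressed relative to the DMSO control.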

Series [4] relates to HMV-2 cell line. In words: Antimelanogenic activity against human HMVII cells assessed as change in melanin colour from black to brown. Type of series: functional, cell-based.
Series [5] relates to HMV-2 cell line. The series can be described thus: Antimelanogenic activity against human HMVII cells assessed as melanin content in cell lysate at 1 uM relative to control. Type of series: functional. A digest of the protocol:
(§1)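 Human melanoma HMV-II cells were exposed to compound at 1, 10 or 20 µM. Melanin was pelleted from cell lysates, and total melanin content was expressed relative to the DMSO-treated control.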

The subject of series [6] is HMV-2 cell line. In words: Antimelanogenic activity against human HMVII cells assessed as melanin content in cell lysate at 10 uM relative to control. Type of series: functional. A digest of the protocol:
as §1

In series [7] the test system is HMV-2 cell line. In words: Antimelanogenic activity against human HMVII cells assessed as melanin content in cell lysate at 20 uM relative to control. The format is functional. In a few lines:
as §1

Series [8] relates to HMV-2 cell line. In words: Antimelanogenic activity against human HMVII cells assessed as reduction in TRP1 mRNA level at 1 to 20 uM measured after 24 hrs by RT-PCR analysis. The format is functional, cell-based. In a few lines: (§2)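 HMV-II melanoma cells were treated with compound for 24 h. MITF, TRP-1 and TRP-2 mRNA levels were then quantified by real-time RT-PCR.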
The test system of series [9] is HMV-2 cell line. The series can be described thus: Antimelanogenic activity against human HMVII cells assessed as reduction in melanin content in cell lysate. Type of series: functional, cell-based. A digest of the protocol: as §1
In series [10] the test system is HMV-2 cell line. In words: Antimelanogenic activity against human HMVII cells assessed as reduction in TRP2 mRNA level at 1 to 20 uM measured after 24 hrs by RT-PCR analysis. The format is functional, cell-based. In a few lines:
as §2

For series [11], the system named is HMV-2 cell line. The series can be described thus: Antimelanogenic activity against human HMVII cells assessed as reduction in MITF mRNA level at 1 to 20 uM measured after 24 hrs by RT-PCR analysis. The format is functional, cell-based. In a few lines: as §2
Series [12] has as its system HMV-2 cell line. The series can be described thus: Antimelanogenic activity against human HMVII cells assessed as reduction in tyrosinase mRNA level at 10 to 20 uM measured after 24 hrs by RT-PCR analysis. The format is functional, cell-based.
The subject of series [13] is HMV-2 cell line. The series can be described thus: Cytotoxicity against human HMVII cells assessed as decrease in cell survival at 20 uM measured after 5 days by Cytox-reagent based relative to control. Particulars: hmv-2, 120 h. In a few lines: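 HMV-II cells were seeded at 7,500 cells/well and cultured 24 h, then exposed to compound for 5 days. Viability was read with CytoX reagent.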

The nature of series [14]: Toxicity against human eye assessed as effect on tissue viability up to 50 uM measured after 30 mins by MTT assay. The format is tissue-based. Particulars: 0.5 h. In a few lines:
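Reconstructed human ocular tissue (Neoderm-CD) was exposed to compound up to 50 µM and stained with MTT (1 mg/mL) for 30 min. Formazan was extracted with isopropanol and absorbance read at 570 nm.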
(Tetrazolium assays rely on reduction of a dye to a coloured formazan, in cell work by metabolically active cells.)

Series [15] is described as follows: Toxicity against human skin assessed as effect on tissue viability up to 50 uM measured after 3 hrs by MTT assay.

Structures are written as SMILES. Active and inactive are the calls of the source. No cut-off for these calls is given here.

Turning to `CCOC(=O)c1ccc(Sc2nccc3ccccc23)cc1`, the outcome in [1] was Active. `c1ccc(Sc2nccc3ccccc23)cc1`: the result in series [1] was Active. Besides, the Activity entry in [2] is “Dose-dependent effect”. Consider `c1ccc2c(Sc3nc4ccccc4s3)nccc2c1`, for which, in series [1], the result was inactive. As to `OC[C@H]1O[C@@H](Oc2ccc(O)cc2)[C@H](O)[C@@H](O)[C@@H]1O` [ARBUTIN], in series [3], the Activity amounted to 85.6%.

For `c1ccc2c(Sc3nc4ccccc4[nH]3)nccc2c1`, in series [1], the result was Active. For `Fc1ccc(Oc2nccc3ccccc23)cc1`, the outcome in series [1] was inactive. Same read-out and setting: then `c1ccc(Sc2nccc3ccccc23)nc1`, with “Active”. `Nc1ccc(Sc2nccc3ccccc23)cc1`: in series [1], the result was Active. As to `Fc1ccc(Sc2nccc3ccccc23)cc1`, the result in [1] and in series [4] was Active. For the same compound, the Activity entry in series [2] is “Dose-dependent effect”; in [5], 67.6%; in [6] it was 31.3%; in series [7] it was 14.6%; in series [9], “Dose-dependent effect”; in series [13] it was less than 10%. For the same compound, the Activity entry in series [14] and in series [15] was “Non-Toxic” each time. Moreover, the inhibition entry in series [8], in series [10], in [11] and in [12] was “Active” in each case. As for `Fc1ccccc1Sc1nccc2ccccc12`, the outcome in series [1] was Active. Same read-out and setting: then `c1ccc2c(Sc3nccc4ccccc34)nccc2c1`, with “Active”. As to `c1cnc(Sc2nccc3ccccc23)nc1`, in [1], the result was Active.

With `Fc1ccc(Sc2ncnc3[nH]cnc23)cc1`, the result in [1] was inactive. Still for that read-out and setting: then `Cc1ccc(Sc2nccc3ccccc23)cc1`, with “Active”; and `Fc1ccc(Sc2ncnc3cc[nH]c23)cc1`, with “Active”. In the case of `Fc1ccc(Sc2nccc3ccccc23)c(F)c1`, the outcome in series [1] was Active. Still for that read-out and setting: the entry for `Fc1ccc(Sc2[nH]cnc3nccc2-3)cc1` is “Active”.

Consider `Fc1ccc(Sc2ncnc3c(Br)csc23)cc1`, for which the outcome in series [1] was Active. Also, the Activity entry in series [2] is “Dose-dependent effect”. On to `FC(F)(F)c1ccc(Sc2nccc3ccccc23)cc1`, for which, in series [1], the outcome was inactive.

Take `Clc1ccc(Sc2nccc3ccccc23)cc1`: in series [1], the result was Active. Regarding `O=c1cc(CO)occ1O` [KOJIC ACID], the Activity in series [3] was found to be 45.9%.

As for `Fc1ccc(Nc2nccc3ccccc23)cc1`, in series [1], the result was inactive.

For the origin of these results see ChEMBL document CHEMBL4619757, “Identification of new arylsulfide derivatives as anti-melanogenic agents in a zebrafish model” (Bioorg Med Chem Lett, 2020).
